Experimental findings from PubChem BioAssay are described below.

Activity calls are given as the source filed them.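 How the source made its calls, unless noted: active means NADPH fluorescence slope more negative than the mean of all samples by about 3 SD, 99.7% confidence; inactive means the rest.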

The nature of experiment [1]: inhibitors of TNFa-induced NFkB p65 translocation, primary screen, imaging, HUVEC, MLSMR starter and 10KST1 sets (AID 438;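 active means inhibition above 20% together with a positive visual image hit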;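 further: compound added about 3h40 before a 20 min TNFalpha stimulation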;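 on inhibition: signal is the nuclear over cytoplasmic p65 intensity ratio per well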). The following applies: HUVEC TNFa-induced p65 nuclear translocation; cell count: measured here: nuclei count (cytotoxicity indicator), at 2.08 µM; inhibition: at 2 µM, stronger effect = higher value, 0% TNFa-plus-vehicle, 100% no-TNFa wells.
A short description of experiment [2]: reduction of polyQ htt aggregates in cells – imaging, exon1htt(103Q)mCFP cells, high-content imaging, primary screen (AID 483;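 active means visual image review flags a hit and inhibition of aggregation exceeds 20%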;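 further: compound exposure lasted 3 days before fixation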;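 on nuclei count: percent of the per-plate median nuclei count of sample wells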). The note with it: exon1htt(103Q)mCFP cell line, aggregate imaging, at 2 µM; inhibition of aggregation: stronger effect = higher value; nuclei count: measured here: cell count, toxicity.
Experiment [3] in a line: endothelial E-selectin expression blockers – imaging, HUVEC, immunofluorescence, MLSMR starter and 10KST1 sets, primary screen (AID 487;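 active means visually confirmed hit in the image check and inhibition above 20%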;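 on inhibition: signal is fraction of cell area covered by stained E-selectin grains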;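 on nuclei count: 100% = median nuclei count of all wells on the same plate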). The following applies: HUVEC TNFalpha-induced E-selectin immunofluorescence imaging, at 2 µM; inhibition: stronger effect = higher value; nuclei count: measured here: cell number, toxicity.
Experiment [4] addresses Voltage-gated potassium channel subunit beta-2 (Rattus norvegicus) (UniProt P62483). The experiment can be described thus: inhibitors of rat Kvbeta2 reductase activity – biochemical, NADPH fluorescence, primary screen (AID 622;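 active means fluorescence slope higher than the sample average by over 3 SD, cut at about -0.22 in these data, passing the limit was not always enough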;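 further: slope of raw intensity against log time taken from 70 to 1610 s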). The note with it: recombinant KvBeta, 4-cyanobenzaldehyde reduction, at 10 µM, stronger effect = higher value.
Experiment [5] shares this target. The experiment can be described thus: enhancers of rat Kvbeta2 NADPH turnover – biochemical, NADPH fluorescence, primary screen (AID 623).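 Further: fluorescence intensity change per second fitted from 20 to 320 s.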 The note with it: Recombinant KvBeta, NADPH fluorescence decrease slope, 10 min; at 10 µM; stronger effect = lower value.
Experiment [6] has as its target Muscarinic acetylcholine receptor M4 (Homo sapiens) (UniProt P08173). The experiment can be described thus: M4-linked GIRK flux change, two-sided – cell-based, HEK293 M4/GIRK, thallium flux, BTC-AM, M4 allosteric agonist project, primary screen (AID 625;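 active means fluorescence slope after compound addition differing from the mean of all tested samples at 99.7% confidence, mostly higher but some lower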;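 further: thallium influx through GIRK channels coupled to M4 in HEK293 cells with BTC-AM dye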). The following applies: at 10 µM, actives lie on both sides. In outline:
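Material: M4/GIRK1/GIRK2 stable HEK293 cell line. Medium: pH 7.3 thallium assay buffer. Dosing: single compound concentration, 10 µM final. Schedule: 1 h dye loading, 2 min kinetic read. Measured by: kinetic fluorescence with BTC-AM dye. Read-out: post-addition slope, 15–24 s, of baseline-normalized fluorescence. Benchmarks: carbachol and DMSO controls.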

Experiment [7] in a line: blockers of RIG-like receptor reporter activation – cell-based, Sendai virus stimulus, luciferase, 10K MLSCN set, TLR/RLR signaling modifier project, primary screen (AID 602276;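 active means inhibition at or above 50% at 10 µM; inactive means inhibition below 50%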;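 further: firefly luciferase from ISG56 promoter only with Renilla not read in this screen; 0% = Sendai virus plus DMSO and 100% = medium plus DMSO without virus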). The note with it: HEK293 RL24 IRF3 luciferase reporter, at 10 µM, stronger effect = higher value.
Experiment [8] in a line: TLR3 IRF3 reporter activation blockers – cell-based, poly I:C stimulus, luciferase, 10K MLSCN set, primary screen (AID 602277;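 active means inhibition of the reporter signal at or above 50%; inactive means inhibition below 50%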). The following applies: HEK293-TLR3 RL24 IRF3 luciferase reporter, at 10 µM, stronger effect = higher value.

Chain of Muscarinic acetylcholine receptor M4 (Homo sapiens) (P08173 whole entry, looked up): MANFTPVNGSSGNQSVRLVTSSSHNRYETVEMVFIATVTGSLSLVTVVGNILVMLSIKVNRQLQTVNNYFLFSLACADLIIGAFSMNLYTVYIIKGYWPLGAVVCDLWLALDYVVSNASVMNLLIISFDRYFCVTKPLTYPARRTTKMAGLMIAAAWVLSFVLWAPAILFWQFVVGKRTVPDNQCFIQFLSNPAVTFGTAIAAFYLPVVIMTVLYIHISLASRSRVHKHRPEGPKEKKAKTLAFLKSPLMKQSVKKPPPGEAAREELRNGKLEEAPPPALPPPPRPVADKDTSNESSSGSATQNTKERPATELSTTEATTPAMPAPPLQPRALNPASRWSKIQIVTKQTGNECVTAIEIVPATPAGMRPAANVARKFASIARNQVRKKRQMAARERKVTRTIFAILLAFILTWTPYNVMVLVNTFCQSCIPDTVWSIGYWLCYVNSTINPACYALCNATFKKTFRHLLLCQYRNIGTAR
Chain of Voltage-gated potassium channel subunit beta-2 (Rattus norvegicus) (P62483 whole entry, looked up): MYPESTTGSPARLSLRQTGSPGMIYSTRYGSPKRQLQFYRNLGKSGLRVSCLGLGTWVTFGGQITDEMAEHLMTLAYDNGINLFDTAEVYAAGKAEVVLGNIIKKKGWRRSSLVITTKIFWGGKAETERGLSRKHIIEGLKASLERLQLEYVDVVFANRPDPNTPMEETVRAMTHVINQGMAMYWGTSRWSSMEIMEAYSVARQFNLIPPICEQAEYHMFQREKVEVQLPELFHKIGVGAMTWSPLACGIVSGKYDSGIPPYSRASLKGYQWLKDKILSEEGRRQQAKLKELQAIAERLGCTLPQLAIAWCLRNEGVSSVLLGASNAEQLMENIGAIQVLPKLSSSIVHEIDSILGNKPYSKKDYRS

In general, inhibition refers to the change of the read-out against control, counted positive when it falls. As to `COc1ccc(CNc2nc(SCC(=O)NCc3ccco3)nc3ccccc23)cc1`, in experiment [1], the cell count is 705. Moreover, the inhibition was 0.9% (inactive) in experiment [1], -50.5% (inactive) in experiment [3], -0.825% (inactive) in experiment [7] and 2.94% (inactive) in experiment [8]. Further, the inhibition of aggregation in experiment [2] is -24.8% (inactive). Also, the nuclei count in experiment [2] was found to be 104%; in experiment [3] it was 99.3%. Further, the fluorescence slope is -0.484 (inactive) in experiment [4] and 0.00602 (inactive) in experiment [6]. Besides, the NADPH fluorescence slope in experiment [5] was 9.7e-05 (inactive).

As for `Cc1nc2ccccn2c1/C(O)=C1\C(=O)C(=O)N(CCN2CCOCC2)C1c1cccs1` (centres undefined), the cell count in experiment [1] was 318. The inhibition is 0.2% (inactive) in experiment [1], -41.3% (inactive) in experiment [3], -0.701% (inactive) in experiment [7] and 7.4% (inactive) in experiment [8]. The inhibition of aggregation in experiment [2] was 0.3% (inactive). Also, the nuclei count is 99.6% in experiment [2] and 116% in experiment [3]. Further, the fluorescence slope in experiment [4] is -0.301 (inactive); in experiment [6], 0.00659 (inactive). Besides, in experiment [5], the NADPH fluorescence slope was -1.7e-05 (inactive).

Take `Cc1cc(C)c2c(n1)sc1c(N3CCOCC3)ncnc12`: the cell count in experiment [1] came out at 301. Moreover, the inhibition in experiment [1] was -4.9% (inactive); in experiment [3], -61.4% (inactive); in experiment [7] it was 5.74% (inactive); in experiment [8] it was -3.16% (inactive). Moreover, the inhibition of aggregation in experiment [2] is -151% (inactive). In addition, the nuclei count was found to be 0.6% in experiment [2] and 121% in experiment [3]. Moreover, the figures for the fluorescence slope in experiment [4] and in experiment [6] were -0.305 (inactive) and 0.00639 (inactive), respectively. Further, the NADPH fluorescence slope in experiment [5] was -6.3e-05 (inactive).

Regarding `COCCNC(=O)c1ccc2c(c1)nc(C)n2-c1cccc(F)c1`, the cell count in experiment [1] is 292. Moreover, the inhibition in experiment [1] was 19.4% (inactive); in experiment [3], -16.6% (inactive); in experiment [7], 15.5% (inactive); in experiment [8] it was 17.5% (inactive). The inhibition of aggregation in experiment [2] was -2% (inactive). The nuclei count in experiment [2] turned out to be 99.8%; in experiment [3] it was 98.7%. In addition, the fluorescence slope was -0.572 (inactive) in experiment [4] and 0.00562 (inactive) in experiment [6]. For the same compound, in experiment [5], the NADPH fluorescence slope was -3.3e-05 (inactive).

Regarding `CCNc1nc(OC)nc(Oc2ccc(=O)n(-c3ccccc3)n2)n1`, the cell count in experiment [1] was 769. In addition, the inhibition in experiment [1] was 6.8% (inactive); in experiment [3], -86.7% (inactive); in experiment [7], 16.1% (inactive); in experiment [8], 22% (inactive). Also, the inhibition of aggregation in experiment [2] was 8.6% (inactive). Also, the nuclei count in experiment [2] was determined as 106%; in experiment [3], 124%. The fluorescence slope in experiment [4] was -0.261 (inactive); in experiment [6], 0.00602 (inactive). For the same compound, the NADPH fluorescence slope in experiment [5] was -3e-05 (inactive).

Consider `CC(C)CC(c1nnnn1C1CCCC1)N1CCN(c2ccccc2F)CC1` (centres undefined), for which the cell count in experiment [1] was 384. The inhibition in experiment [1] is -3.6% (inactive); in experiment [3] it was -26.9% (inactive); in experiment [7] it was 15.2% (inactive); in experiment [8], 26.4% (inactive). For the same compound, in experiment [2], the inhibition of aggregation was 6.8% (inactive). In addition, the nuclei count was 91.4% in experiment [2] and 109% in experiment [3]. For the same compound, the fluorescence slope was -0.589 (inactive) in experiment [4] and 0.00507 (inactive) in experiment [6]. Also, the NADPH fluorescence slope in experiment [5] was 2e-05 (inactive).

As to `N#CC1=C(N)Oc2n[nH]c(-c3ccncc3)c2C1c1ccsc1` (centres undefined), the cell count in experiment [1] worked out at 387. For the same compound, the inhibition in experiment [1] is -1.5% (inactive); in experiment [3] it was 35.9% (inactive); in experiment [7] it was -2.51% (inactive); in experiment [8] it was -6.52% (inactive). Further, the inhibition of aggregation in experiment [2] is -10.3% (inactive). Also, the nuclei count in experiment [2] is 109%; in experiment [3], 98.6%. Further, the fluorescence slope in experiment [4] is -0.546 (inactive); in experiment [6], 0.00579 (inactive). Besides, the NADPH fluorescence slope in experiment [5] is 1.9e-05 (inactive).

On to `COc1cc(C)nc(NS(=O)(=O)c2ccc(C)cc2)n1`, for which the cell count in experiment [1] worked out at 399. Also, the inhibition in experiment [1] was 3.9% (inactive); in experiment [3], -45.6% (inactive); in experiment [7] it was 20.8% (inactive); in experiment [8] it was 23% (inactive). For the same compound, the inhibition of aggregation in experiment [2] is -0.3% (inactive). Besides, the nuclei count turned out to be 97.2% in experiment [2] and 109% in experiment [3]. Also, the fluorescence slope is -0.563 (inactive) in experiment [4] and 0.00648 (inactive) in experiment [6]. In addition, in experiment [5], the NADPH fluorescence slope is -2.7e-05 (inactive).

As to `CN(Cc1cccs1)c1ncnc2sccc12`, the cell count in experiment [1] was 549. In addition, the inhibition in experiment [1] was -11.6% (inactive); in experiment [3], -38.6% (inactive); in experiment [7] it was 7.29% (inactive); in experiment [8] it was -37.9% (inactive). Further, the inhibition of aggregation in experiment [2] is -28.3% (inactive). Further, the values for the nuclei count in experiment [2] and in experiment [3] were 101% and 147%, respectively. Besides, the figures for the fluorescence slope in experiment [4] and in experiment [6] were -0.456 (inactive) and 0.00479 (inactive), respectively. Also, in experiment [5], the NADPH fluorescence slope is 2.8e-05 (inactive).
